Results: ChEMBL document CHEMBL4364270, “Structure-activity relationship studies on Bax activator SMBA1 for the treatment of ER-positive and triple-negative breast cancer” (Eur J Med Chem, 2019)

Legend:
[1] = tested on: MCF7; assay: Antiproliferative activity against ER-positive human MCF7 cells assessed as reduction in cell growth incubated for 48 hrs by MTT assay; format: functional, cell-based; settings: MCF7, 48 h
Procedure, shortened: (§1)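 MTT viability: MCF-7 and MDA-MB-231 seeded 1×10^4 cells/well, exposed to DMSO or 0.01-100 μM for 48 h; MTT (5 mg/mL in PBS) added 4 h, formazan dissolved in DMSO, OD 550 nm; quadruplicate wells; IC50 fitted for compounds giving >50% inhibition at 10 µM; at least three independent experiments.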

[2] = tested on: MDA-MB-231; assay: Antiproliferative activity against triple negative human MDA-MB-231 cells assessed as reduction in cell growth incubated for 48 hrs by MTT assay; format: functional, cell-based; settings: MDA-MB-231, 48 h; procedure, shortened: as §1
[3] = tested on: MCF7; assay: Antiproliferative activity against ER-positive human MCF7 cells assessed as reduction in cell viability at 10 uM incubated for 48 hrs by MTT assay relative to control; format: functional; settings: MCF7, 48 h; procedure, shortened: as §1
[4] = tested on: MDA-MB-231; assay: Antiproliferative activity against triple negative human MDA-MB-231 cells assessed as reduction in cell growth at 10 uM incubated for 48 hrs by MTT assay relative to control; format: functional; settings: MDA-MB-231, 48 h; procedure, shortened: as §1
[5] = tested on: MCF-10A; assay: Antiproliferative activity against human MCF10A cells assessed as reduction in cell growth incubated for 72 hrs by MTT assay; format: functional, cell-based
Procedure, shortened: (§2)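 MTT viability after 72 h exposure at indicated concentrations; cells seeded at 1×10^3 cells/well (T47D, MDA-MB-468, MCF-10A, MCF-7/ADR) in 96-well plates; quadruplicate wells, independently repeated three times; IC50 as mean ± SE of at least three experiments.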

[6] = Toxicity in mouse xenografted with triple negative human MDA-MB-231 cells assessed as body weight at 40 mg/kg, ip administered once daily for 7 days; format: organism-based; settings: in vivo, 168 h
Procedure, shortened: (§3)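 Female nude mice (6 weeks) given 2.5×10^6 MDA-MB-231 cells in PBS into third mammary fat pad, randomized into four groups; at 200 mm³ tumor volume dosed i.p. daily for 7 days in 50% DMSO/50% PEG vehicle; tumor volume (0.5×L×W²) and body weight measured daily; one-way ANOVA.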

[7] = tested on: T47D; assay: Antiproliferative activity against ER-positive human T47D cells assessed as reduction in cell growth incubated for 72 hrs by MTT assay; format: functional, cell-based; procedure, shortened: as §2
[8] = tested on: MDA-MB-231; assay: Antitumor activity against triple-negative human MDA-MB-231 cells xenografted in mouse assessed as reduction in tumor growth at 40 mg/kg, ip administered once daily for 7 days; format: functional; settings: MDA-MB-231, ip, 168 h, read-out: GI; procedure, shortened: as §3
[9] = tested on: MDA-MB-468; assay: Antiproliferative activity against triple negative human MDA-MB-468 cells assessed as reduction in cell growth incubated for 72 hrs by MTT assay; format: functional, cell-based; settings: MDA-MB-468, 72 h; procedure, shortened: as §2
[10] = tested on: MCF7; assay: Potency index, ratio of SMBA1 IC50 to compound IC50 for antiproliferative activity against ER-positive human MCF7 cells assessed as reduction in cell growth incubated for 48 hrs by MTT assay; format: functional
[11] = tested on: MDA-MB-231; assay: Antitumor activity against triple-negative human MDA-MB-231 cells xenografted in mouse assessed as reduction in tumor growth at 20 mg/kg, ip administered once daily for 7 days; format: functional; settings: MDA-MB-231, ip, 168 h, read-out: GI; procedure, shortened: as §3
[12] = Toxicity in mouse xenografted with triple negative human MDA-MB-231 cells assessed as body weight at 20 mg/kg, ip administered once daily for 7 days; format: organism-based; settings: in vivo, 168 h; procedure, shortened: as §3
[13] = tested on: MDA-MB-231; assay: Potency index, ratio of SMBA1 IC50 to compound IC50 for antiproliferative activity against triple negative human MDA-MB-231 cells assessed as reduction in cell growth incubated for 48 hrs by MTT assay; format: functional

Row | Structure (SMILES) | IC50 [1] [µM] | IC50 [2] [µM] | inhibition at 10 µM [3] [%] | inhibition at 10 µM [4] [%] | other results
1 | CN1CCN(c2ncccc2C=C2c3ccccc3-c3ccc([N+](=O)[O-])cc32)CC1 | > 10 | > 10 |  |  | 
2 | CC[C@H](N)COc1ccccc1C=C1c2ccccc2-c2ccc([N+](=O)[O-])cc21 | 4.66 | 5.08 | > 50 | > 50 | 
3 | O=[N+]([O-])c1ccc2c(c1)C(=Cc1ccccc1OCCO)c1ccccc1-2 |  | > 10 |  |  | 
4 | NCCOc1ccccc1C=C1c2ccccc2-c2ccc(N)cc21 | 6.31 | 6.03 | > 50 | > 50 | 
5 | CC(C)(C)OC(=O)NCCOc1ccccc1C=C1c2ccccc2-c2ccc([N+](=O)[O-])cc21 | > 10 | > 10 |  |  | 
6 | O=[N+]([O-])c1ccc2c(c1)C(=Cc1ccccc1O)c1ccccc1-2 | 8.3 | 5.6 | > 50 | > 50 | IC50 [5]: 7.58 µM; Activity [6]: Non-Toxic; IC50 [7]: 10.4 µM; inhibition in vivo at 40 mg/kg [8]: 51%; IC50 [9]: 16.1 µM
7 | CNCCOc1ccccc1C=C1c2ccccc2-c2ccc([N+](=O)[O-])cc21 | 4.26 | 5.48 | > 50 | > 50 | 
8 | CC(=O)N1CCN(CCOc2ccccc2C=C2c3ccccc3-c3ccc([N+](=O)[O-])cc32)CC1 | > 10 | > 10 |  |  | 
9 | CN1CCN(CCOc2ccccc2C=C2c3ccccc3-c3ccc([N+](=O)[O-])cc32)CC1 | 9.58 | > 10 | > 50 |  | 
10 | Nc1ccccc1C=C1c2ccccc2-c2ccc([N+](=O)[O-])cc21 | > 10 | > 10 |  |  | 
11 | NCCOc1ccccc1C=C1c2ccccc2-c2ccc([N+](=O)[O-])cc21 | 3.81 | 3.22 | > 50 | > 50 | IC50 [5]: 4.37 µM; Ratio IC50 [10]: 1.7 - 2.2; inhibition in vivo at 20 mg/kg [11]: 57%; IC50 [7]: 9.47 µM; Activity [12]: Non-Toxic; Ratio IC50 [13]: 1.7 - 2.2; IC50 [9]: 8.73 µM
12 | NCCOc1cccc(C=C2c3ccccc3-c3ccc([N+](=O)[O-])cc32)c1 | 3.77 | 4.87 | > 50 | > 50 | 
13 | CS(=O)(=O)N1CCN(CCOc2ccccc2C=C2c3ccccc3-c3ccc([N+](=O)[O-])cc32)CC1 |  | > 10 |  |  | 
14 | O=[N+]([O-])c1ccc2c(c1)C(=Cc1ccccc1OCCN1CCN(S(=O)(=O)C3CC3)CC1)c1ccccc1-2 |  | > 10 |  |  | 
15 | O=[N+]([O-])c1ccc2c(c1)C(=Cc1ccccc1OCCN1CCNCC1)c1ccccc1-2 | 4.97 | 3.5 | > 50 | > 50 | 
16 | NCCCCOc1ccccc1C=C1c2ccccc2-c2ccc([N+](=O)[O-])cc21 | 5.77 | 3.66 | > 50 | > 50 | 
17 | CN(C)CCNc1ccccc1C=C1c2ccccc2-c2ccc([N+](=O)[O-])cc21 | > 10 | > 10 |  |  | 
18 | CC(C)[C@H](N)COc1ccccc1C=C1c2ccccc2-c2ccc([N+](=O)[O-])cc21 | 4.5 | 5.04 | > 50 | > 50 | 

Row | Structure (SMILES) | IC50 [1] [µM] | IC50 [2] [µM] | inhibition at 10 µM [3] [%] | inhibition at 10 µM [4] [%] | other results
19 | COc1ccccc1C=C1c2ccccc2-c2ccc([N+](=O)[O-])cc21 | > 10 | > 10 |  |  | 
20 | CN(C)CCOc1ccccc1C=C1c2ccccc2-c2ccc([N+](=O)[O-])cc21 | > 10 | > 10 |  |  | 
21 | NCCOCCOc1ccccc1C=C1c2ccccc2-c2ccc([N+](=O)[O-])cc21 | 6.13 | 9.35 | > 50 | > 50 | 
22 | Nc1ccc2c(c1)C(=Cc1ccccc1O)c1ccccc1-2 | > 10 | > 10 |  |  | 
23 | NC[C@H](CCl)Oc1ccccc1C=C1c2ccccc2-c2ccc([N+](=O)[O-])cc21 | > 10 | > 10 |  |  | 
24 | NCCCOc1ccccc1C=C1c2ccccc2-c2ccc([N+](=O)[O-])cc21 | 5.13 | 5.34 | > 50 | > 50 | 
25 | NCCOc1ccc(C=C2c3ccccc3-c3ccc([N+](=O)[O-])cc32)cc1 | 8.47 | 6.4 | > 50 | > 50 | 
26 | O=[N+]([O-])c1ccc2c(c1)C(=Cc1cccnc1O)c1ccccc1-2 |  | > 10 |  |  | 
27 | O=[N+]([O-])c1ccc2c(c1)C(=Cc1cccnc1N1CCNCC1)c1ccccc1-2 | 5 | 4.27 | > 50 | > 50 | 
28 | O=[N+]([O-])c1ccc2c(c1)C(=Cc1ccccc1Br)c1ccccc1-2 | > 10 | > 10 |  |  | 
29 | Nc1ncccc1C=C1c2ccccc2-c2ccc([N+](=O)[O-])cc21 | > 10 | > 10 |  |  | 
30 | O=[N+]([O-])c1ccc2c(c1)C(=Cc1ccccc1OC1CCNCC1)c1ccccc1-2 | 5.45 | 3.53 | > 50 | > 50 | 
31 | O=[N+]([O-])c1ccc2c(c1)C(=Cc1ccccc1OCCN1CCCCC1)c1ccccc1-2 | > 10 | 8.64 |  | > 50 | 
32 | COc1ncccc1C=C1c2ccccc2-c2ccc([N+](=O)[O-])cc21 | > 10 | > 10 |  |  | 
33 | O=[N+]([O-])c1ccc2c(c1)C(=Cc1ccccc1OCCF)c1ccccc1-2 | > 10 | > 10 |  |  | 
34 | O=[N+]([O-])c1ccc2c(c1)C(=Cc1ccccc1OCCN1CCOCC1)c1ccccc1-2 |  | > 10 |  |  | 
35 | CC(=O)NCCOc1ccccc1C=C1c2ccccc2-c2ccc([N+](=O)[O-])cc21 | > 10 | > 10 |  |  | 
